Data on eleven molecules can be found in ChEMBL document CHEMBL4024789, “Neutral Porphyrin Derivative Exerts Anticancer Activity by Targeting Cellular Topoisomerase I (Top1) and Promotes Apoptotic Cell Death without Stabilizing Top1-DNA Cleavage Complexes” (J Med Chem, 2018).

Test [1] addresses T1, DNA topoisomerase 1 (Homo sapiens, UniProt P11387).
T1 sequence (P11387 whole entry): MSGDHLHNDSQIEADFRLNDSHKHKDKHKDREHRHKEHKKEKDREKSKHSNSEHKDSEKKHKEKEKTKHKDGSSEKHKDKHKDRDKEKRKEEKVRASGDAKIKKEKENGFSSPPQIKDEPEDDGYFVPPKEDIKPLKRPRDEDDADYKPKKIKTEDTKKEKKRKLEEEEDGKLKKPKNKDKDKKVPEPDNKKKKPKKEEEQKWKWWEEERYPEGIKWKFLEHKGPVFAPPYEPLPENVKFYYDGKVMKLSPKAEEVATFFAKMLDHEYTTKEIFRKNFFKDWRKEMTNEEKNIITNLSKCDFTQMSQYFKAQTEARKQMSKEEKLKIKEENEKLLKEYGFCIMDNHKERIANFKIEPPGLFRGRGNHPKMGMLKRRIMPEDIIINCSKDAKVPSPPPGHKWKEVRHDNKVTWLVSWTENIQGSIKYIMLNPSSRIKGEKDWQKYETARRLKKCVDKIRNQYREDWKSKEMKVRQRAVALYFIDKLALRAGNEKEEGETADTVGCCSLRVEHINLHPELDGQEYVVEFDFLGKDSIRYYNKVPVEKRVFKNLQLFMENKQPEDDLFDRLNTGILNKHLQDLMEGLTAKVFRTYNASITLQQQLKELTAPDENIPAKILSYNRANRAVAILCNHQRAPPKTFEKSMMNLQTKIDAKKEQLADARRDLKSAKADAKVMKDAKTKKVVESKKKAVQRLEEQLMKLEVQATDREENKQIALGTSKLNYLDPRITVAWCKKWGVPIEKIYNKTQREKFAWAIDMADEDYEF
The test can be described thus: Inhibition of recombinant human topoisomerase-1 expressed in baculovirus infected sf9 cells using supercoiled pBS SK(+) DNA as substrate preincubated for 5 mins followed by substrate addition measured after 15 mins by ethidium bromide staining based agarose gel electrophoresis method. In short, it runs like this:
(§1)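 Relaxation assay: 90 fmol supercoiled pBS (SK+) DNA with 30 fmol recombinant Top1 (Sf-9/baculovirus). Compound either preincubated with Top1 for 5 min before DNA addition, or added simultaneously with DNA; then 37 °C for 15 min. Vehicle 2% DMSO. Read on 1% agarose gel. EC50 from mean ± SD of three experiments.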

Test [2] addresses T1, DNA topoisomerase 1. The test can be described thus: Inhibition of recombinant human topoisomerase-1 expressed in baculovirus infected sf9 cells using supercoiled pBS SK(+) DNA as substrate after 15 mins by ethidium bromide staining based agarose gel electrophoresis method. The method in brief: as §1
For test [3], the system named is Bacteria. The test can be described thus: Induction of relaxed pBluescript SK(+) DNA intercalation (unknown origin) assessed as negative supercoiling at 300 uM after 15 mins by agarose gel electrophoresis method. The method in brief: (§2)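 Top1 unwinding assay: excess Top1 first relaxes 50 fmol supercoiled pBS (SK+) DNA, then the relaxed DNA is incubated with compound at 50, 100 or 300 μM (m-AMSA and etoposide as references). Negative supercoiling read on agarose gel.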

The subject of test [4] is Bacteria. The test can be described thus: Induction of relaxed pBluescript SK(+) DNA intercalation (unknown origin) assessed as negative supercoiling at 50 uM after 15 mins by agarose gel electrophoresis method. The method in brief: as §2

Active and inactive are the calls of the source. The rule behind the calls is not given here.

The EC50 is the concentration that produces a half-maximal response. For the molecule `C1=Cc2nc1c(-c1ccncc1)c1ccc([nH]1)c(-c1ccncc1)c1nc(c(-c3ccncc3)c3ccc([nH]3)c2-c2ccncc2)C=C1`, the half-maximal effective concentration (EC50) at DNA topoisomerase 1 [1] and on DNA topoisomerase 1 [2] was more than 50 µM throughout.

In the case of `COc1cc([C@@H]2c3cc4c(cc3[C@@H](O[C@@H]3O[C@@H]5CO[C@@H](C)O[C@H]5[C@H](O)[C@H]3O)[C@H]3COC(=O)[C@H]23)OCO4)cc(OC)c1O`, the outcome with Bacteria [3] was inactive.

Turning to `C1=Cc2nc1c(-c1ccccc1)c1ccc([nH]1)c(-c1ccccc1)c1nc(c(-c3ccccc3)c3ccc([nH]3)c2-c2ccccc2)C=C1`, the EC50 on DNA topoisomerase 1 [1] and on DNA topoisomerase 1 [2] was more than 50 µM each time.

In the case of `Brc1ccc(-c2c3nc(c(-c4ccc(Br)cc4)c4ccc([nH]4)c(-c4ccncc4)c4nc(c(-c5ccncc5)c5ccc2[nH]5)C=C4)C=C3)cc1`, the EC50 on DNA topoisomerase 1 [1] and on DNA topoisomerase 1 [2] was more than 50 µM throughout.

In the case of `CN(C)c1ccc(-c2c3nc(c(-c4ccc(N(C)C)cc4)c4ccc([nH]4)c(-c4ccc(N(C)C)cc4)c4nc(c(-c5ccc(C(=O)O)cc5)c5ccc2[nH]5)C=C4)C=C3)cc1`, the EC50 on DNA topoisomerase 1 [1] stood at 1.23 µM; on DNA topoisomerase 1 [2] it was 1.97 µM.

For the molecule `COc1cc(NS(C)(=O)=O)ccc1Nc1c2ccccc2nc2ccccc12`, the result in the test with Bacteria [4] was Active.

For the molecule `Brc1ccc(-c2c3nc(c(-c4ccc(-c5ccncc5)cc4)c4ccc([nH]4)c(-c4ccc(Br)cc4)c4nc(c(-c5ccc(-c6ccncc6)cc5)c5ccc2[nH]5)C=C4)C=C3)cc1`, the 50% effective concentration (EC50) at DNA topoisomerase 1 [1] and at DNA topoisomerase 1 [2] was more than 50 µM each time.

For `Brc1ccc(-c2c3nc(c(-c4ccncc4)c4ccc([nH]4)c(-c4ccncc4)c4nc(c(-c5ccncc5)c5ccc2[nH]5)C=C4)C=C3)cc1`, the concentration for a half-maximal effect (EC50) on DNA topoisomerase 1 [1] and on DNA topoisomerase 1 [2] was more than 50 µM throughout.

`O=C(O)c1ccc(-c2c3nc(c(-c4ccc(C(=O)O)cc4)c4ccc([nH]4)c(-c4ccc(C(=O)O)cc4)c4nc(c(-c5ccc(C(=O)O)cc5)c5ccc2[nH]5)C=C4)C=C3)cc1`: the results for the 50% effective concentration (EC50) on DNA topoisomerase 1 [1] and at DNA topoisomerase 1 [2] were 0.563 µM and 2.02 µM, respectively.

As to `Nc1ccc(-c2ccc(-c3c4nc(c(-c5ccc(-c6ccc(N)cc6)cc5)c5ccc([nH]5)c(-c5ccncc5)c5nc(c(-c6ccncc6)c6ccc3[nH]6)C=C5)C=C4)cc2)cc1`, the concentration for a half-maximal effect (EC50) at DNA topoisomerase 1 [1] is 63.4 µM; on DNA topoisomerase 1 [2], 82.8 µM.

On to `Brc1ccc(-c2c3nc(c(-c4ccncc4)c4ccc([nH]4)c(-c4ccc(Br)cc4)c4nc(c(-c5ccncc5)c5ccc2[nH]5)C=C4)C=C3)cc1`, for which the EC50 at DNA topoisomerase 1 [1] and on DNA topoisomerase 1 [2] was more than 50 µM throughout.
